Measured values published in ChEMBL document CHEMBL4715807, “Development of Small Molecules with a Noncanonical Binding Mode to HIV-1 Trans Activation Response (TAR) RNA” (J Med Chem, 2016).
Activity calls are given as the source filed them. The calls are words filed in the database; no cut-off is given here.

Experiments:
[1] = Binding affinity to HIV1 23-2AP TAR by 2-AP based fluorescence assay; set-up: species or system Human immunodeficiency virus 1; details: read-out: Kd(app)
Method in brief: (§1)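 2-AP-labelled TAR hairpin (U23 or U25 replaced) annealed at 95 °C 3 min, cooled ≥30 min, used at 1 μM in PBS pH 7.4 with compound added from DMSO, 30 min at room temperature with rocking. Fluorescence read at ex 310/em 365 nm, compound fluorescence subtracted, normalized to free RNA. Apparent Kd from nonlinear fit; highest concentration 400 μM; triplicates, ± SD.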

[2] = Binding affinity to HIV1 25-2AP TAR by 2-AP based fluorescence assay; set-up: species or system Human immunodeficiency virus 1; details: read-out: Kd(app); method in brief: as §1
[3] = Binding affinity to HIV1 TAR by FRET based Tat/TAR displacement assay; set-up: species or system Human immunodeficiency virus 1
Method in brief: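 Unlabeled TAR (100 nM) with 16-mer Tat peptide (N-terminal FAM, C-terminal TAMRA; 12 nM) in 50 mM Tris pH 7.4, 20 mM KCl, 0.01% Triton X-100, 5% DMSO; compound added and incubated 30 min at room temperature with rocking. Read at ex 485/em 590 nm. Controls: complex alone for 0% inhibition, peptide alone for 100%.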

[4] = tested on: Human immunodeficiency virus 1; assay: Binding affinity to HIV-1 TAR RNA 5'-UTR assessed as 1M7 reactivity reduction throughout TAR with residues U13-14, C19, and G32 by SHAPE analysis
Method in brief: (§2)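 RNA (5 pmol) heated to 90 °C 3 min, slowly cooled to 4 °C, in 50 mM Tris-HCl pH 8.0, 100 mM NaCl, 5 mM MgCl2, then 37 °C for 15 min. Ligand added to final 5 or 0.5 μM, 10 min at room temperature. 1M7 at final 3.5 mM (DMSO alone for control), 37 °C 5 min. Primer extension with SuperScript III, capillary electrophoresis; control peak areas subtracted.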

[5] = tested on: Human immunodeficiency virus 1; assay: Effect on global topology of HIV-1 RNA 5'-UTR by SHAPE analysis; method in brief: as §2
[6] = tested on: Human immunodeficiency virus 1; assay: Binding affinity to HIV-1 TAR RNA 5'-UTR assessed as induction of chemical reactivity by SHAPE analysis; method in brief: as §2
[7] = tested on: Human immunodeficiency virus 1; assay: Binding affinity to HIV1 TAR assessed as induction of chemical shift perturbations of TAR residues by NMR analysis
Method in brief: (§3)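 NMR buffer: 20 mM d19-Bis-Tris pH 6.5, 10 mM NaCl, DSA reference, in D2O or 95% H2O/5% D2O. Ligand stocks 10 mM in d6-DMSO; free-ligand samples […], final DMSO 15%. RNA heated 90 °C 4 min, snap-cooled at −20 °C. 1D 1H with excitation sculpting; ligand line broadening with 10 μM TAR; TOCSY shift perturbations.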

[8] = tested on: Human immunodeficiency virus 1; assay: Binding affinity to HIV1 TAR by TOCSY NMR analysis; method in brief: as §3
[9] = tested on: Human immunodeficiency virus 1; assay: Binding affinity to HIV-1 TAR RNA 5'-UTR assessed as decrease in 1M7 reactivity for residue U25 within TAR bulge and U31, G33 and A35 within apical loop by SHAPE analysis; method in brief: as §2
[10] = tested on: Human immunodeficiency virus 1; assay: Binding affinity to HIV1 TAR by NMR analysis; method in brief: as §3

**Q.** With `CC(C)c1ccc2c(N)c(C(=O)Nc3cccc(C(F)(F)F)c3)sc2n1` as the compound, how does the Kd [1] read?
**A.** The Kd was 107 µM.

**Q.** And the Kd [2]?
**A.** The Kd was 43.3 µM.

**Q.** What about the IC50 [3] of the same compound?
**A.** Its IC50 is greater than 400 µM.

**Q.** With `Cc1ccc2c(N)c(C(=O)Nc3ccccn3)sc2n1` as the compound, how does the Kd [1] read?
**A.** The Kd was 64.3 µM.

**Q.** And the Kd [2]?
**A.** Its Kd is 50.3 µM.

**Q.** And the IC50 [3]?
**A.** The IC50 was greater than 400 µM.

**Q.** What does the source list for `Cc1ccc2c(N)c(C(=O)Nc3ccccc3C(F)(F)F)sc2n1`?
**A.** Kd [1]: > 400 µM; Kd [2]: 90.1 µM; IC50 [3]: 90.4 µM

**Q.** For `Cc1ccc2c(N)c(S(=O)(=O)Nc3cccc(C(F)(F)F)c3)sc2n1`, which Kd [1] is on record?
**A.** The Kd was greater than 400 µM.

**Q.** And the Kd [2]?
**A.** The Kd was greater than 400 µM.

**Q.** And the IC50 [3]?
**A.** Its IC50 is greater than 400 µM.

**Q.** Which Kd [1] does the source give for `Cc1ccc2c(N)c(-c3nnc(-c4ccccc4)o3)sc2n1` here?
**A.** The Kd was 56.9 µM.

**Q.** And the Kd [2]?
**A.** Its Kd is 44.6 µM.

**Q.** And the IC50 [3]?
**A.** The IC50 was greater than 300 µM.

**Q.** With `Cc1ccc2c(N)c(C(=O)Nc3cccc(C(F)(F)F)c3)sc2n1` as the compound, how does the Kd [1] read?
**A.** The Kd was 54.1 µM.

**Q.** What about the Kd [2] of the same compound?
**A.** The Kd was 47.7 µM.

**Q.** And the IC50 [3]?
**A.** The IC50 was greater than 400 µM.

**Q.** Which Kd [1] does the source give for `Cc1ccc2c(n1)sc1c(=O)n(-c3cccc(C(F)(F)F)c3)c(=O)[nH]c12` here?
**A.** The Kd was greater than 400 µM.

**Q.** And the Kd [2]?
**A.** Its Kd is greater than 400 µM.

**Q.** And the IC50 [3]?
**A.** Its IC50 is greater than 400 µM.

**Q.** For `Cc1ccc2c(N)c(-c3nnc(-c4cccc(Cl)c4)o3)sc2n1`, which Kd [1] is on record?
**A.** The Kd was 45.6 µM.

**Q.** And the Kd [2]?
**A.** Its Kd is 42.5 µM.

**Q.** And the IC50 [3]?
**A.** The IC50 was greater than 400 µM.

**Q.** Which Kd [1] does the source give for `Cc1ccc2c(N)c(C(=O)NCc3cccc(C(F)(F)F)c3)sc2n1` here?
**A.** Its Kd is 69.4 µM.

**Q.** What about the Kd [2] of the same compound?
**A.** The Kd was 66.4 µM.

**Q.** And the IC50 [3]?
**A.** Its IC50 is greater than 400 µM.

**Q.** With `Cc1ccc2c(N)c(-c3nnc(-c4cccc(C(F)(F)F)c4)o3)sc2n1` as the compound, how does the Kd [1] read?
**A.** The Kd was 75 µM.

**Q.** And the Kd [2]?
**A.** The Kd was 49.1 µM.

**Q.** And the Activity [4]?
**A.** Its Activity is “Active”.

**Q.** And the Activity [5]?
**A.** Its Activity is “inactive”.

**Q.** And the Activity [6]?
**A.** The Activity was “Active”.

**Q.** What about the IC50 [3] of the same compound?
**A.** The IC50 was 40.1 µM.

**Q.** Which Kd [1] does the source give for `Cc1ccc2cc(C(=O)Nc3cccc(C(F)(F)F)c3)sc2n1` here?
**A.** Its Kd is greater than 400 µM.

**Q.** And the Kd [2]?
**A.** The Kd was greater than 400 µM.

**Q.** What about the IC50 [3] of the same compound?
**A.** The IC50 was greater than 400 µM.

**Q.** Which results are given for `Cc1ccc2c(N)c(C(=O)Nc3ccncc3)sc2n1`?
**A.** Kd [1]: 51.1 µM; Activity [7]: Dose-dependent effect; Kd [2]: 40 µM; Activity [8]: Active; Activity [9]: Active; Activity [5]: inactive; Activity [6]: Active; IC50 [3]: > 400 µM; Activity [10]: Active

**Q.** What does the source list for `Cc1cnc2sc(C(=O)Nc3cccc(C(F)(F)F)c3)c(N)c2c1`?
**A.** Kd [1]: 55.4 µM; Kd [2]: 48.5 µM; IC50 [3]: > 400 µM

**Q.** For `Cc1ccc2c(N)c(C(=O)Nc3ccc(C(F)(F)F)cc3)sc2n1`, which Kd [1] is on record?
**A.** Its Kd is 84.1 µM.

**Q.** What about the Kd [2] of the same compound?
**A.** The Kd was 75.3 µM.

**Q.** What about the IC50 [3] of the same compound?
**A.** Its IC50 is 87 µM.

**Q.** What does the source list for `Cc1ccc2c(N)c(S(=O)(=O)Nc3cccc(F)c3)sc2n1`?
**A.** Kd [1]: > 400 µM; Kd [2]: > 400 µM; IC50 [3]: > 400 µM; Activity [10]: inactive

**Q.** With `Cc1ccnc2sc(C(=O)Nc3cccc(C(F)(F)F)c3)c(N)c12` as the compound, how does the Kd [1] read?
**A.** The Kd was 94.1 µM.

**Q.** What about the Kd [2] of the same compound?
**A.** The Kd was 66.5 µM.

**Q.** And the IC50 [3]?
**A.** The IC50 was greater than 400 µM.

**Q.** What does the source list for `Cc1ccc2c(N)c(C(=O)Nc3cccnc3)sc2n1`?
**A.** Kd [1]: 89.5 µM; Kd [2]: 68 µM; IC50 [3]: > 400 µM

**Q.** Which results are given for `Cc1ccc2c(N)c(-c3nc(-c4cccc(C(F)(F)F)c4)no3)sc2n1`?
**A.** Kd [1]: 46 µM; Kd [2]: 47.7 µM; IC50 [3]: 45.1 µM

**Q.** For `Nc1c(-c2nnc(-c3cccc(C(F)(F)F)c3)o2)sc2ncccc12`, which Kd [1] is on record?
**A.** The Kd was 44.1 µM.

**Q.** What about the Kd [2] of the same compound?
**A.** Its Kd is 50.2 µM.

**Q.** And the IC50 [3]?
**A.** The IC50 was 37.6 µM.
